Data from ChEMBL document CHEMBL4422614 (Eur J Med Chem, 2019).
Calls of active or inactive are those of the source. No cut-off for these calls is given here.

Columns and labels:
[1] = system: Mus musculus; test: Cognition enhancement activity in amyloid beta (25 to 35 residues) induced C57BL/6J mouse model of Alzheimer's disease assessed as swimming time in effective region at 4 mg/kg/day, ig administered for 26 consecutive days by Morris water maze test (4.3 +/- 1.3 sec); type: functional
Procedure, shortened: (§1)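 Mice were randomized into 7 groups. All except sham got an ICV injection of Aβ25-35 (3 nmol); sham got the same volume of saline ICV. Dosing was intragastric daily for 26 days, with 0.5% CMC-Na as vehicle for sham and model. Body weight, diarrhea and emesis-like behavior were monitored.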

[2] = in vitro; details: PAMPA
[3] = Antioxidant activity assessed as trolox equivalent of AAPH-induced radical scavenging activity at 10 to 20 uM preincubated for 10 mins followed by AAPH addition measured every minute for 120 mins by ORAC fluorescein assay; type: functional
Procedure, shortened: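 ORAC values are expressed as trolox equivalents, mean ± SD of three independent experiments.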

[4] = system: Mus musculus; test: Cognition enhancement activity in amyloid beta (25 to 35 residues) induced C57BL/6J mouse model of Alzheimer's disease assessed as decrease in escape latancy at 4 mg/kg/day, ig administered for 26 consecutive days by Morris water maze test; type: functional, organism-based; procedure, shortened: as §1
[5] = system: Mus musculus; test: (§2) Neuroprotection in amyloid beta (25 to 35 residues) induced C57BL/6J mouse model of Alzheimer's disease assessed as reduction in ratio of apoptotic neuron in CA3 hippocampus region at 4 mg/kg/day, ig administered for 26 consecutive days by hematoxylin and eosin staining-based light microscopic analysis (reference value: 80.2 +/- 8.6%); type: ADME, organism-based; set-up: scale not given: the % may be the effect or the level left; details: in vivo, po
Procedure, shortened: (§3)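 Hippocampal CA1, CA3 and DG neurons were stained with H&E after the Aβ25-35 ICV model and 26-day intragastric dosing. Denatured cell index = denatured cells/total cells, n = 5. Values are mean ± SD, two-way ANOVA versus model.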

[6] = system: Mus musculus; test: as §2, with “CA1” for “CA3”, “40.6” for “80.2”, “12.5%)” for “8.6%)”; type: ADME, organism-based; set-up: scale not given: the % may be the effect or the level left; details: in vivo, po; procedure, shortened: as §3
[7] = system: Mus musculus; test: as §2, with “DG” for “CA3”, “55.8” for “80.2”, “7.2%)” for “8.6%)”; type: ADME, organism-based; set-up: scale not given: the % may be the effect or the level left; details: in vivo, po; procedure, shortened: as §3
[8] = system: Mus musculus; test: Cognition enhancement activity in amyloid beta (25 to 35 residues) induced C57BL/6J mouse model of Alzheimer's disease assessed as swimming speed at 30 mg/kg/day, ig administered for 26 consecutive days by Morris water maze test (reference value: 15.6 +/- 2.4 cm/sec); type: functional; procedure, shortened: as §1
[9] = system: Mus musculus; test: Cognition enhancement activity in amyloid beta (25 to 35 residues) induced C57BL/6J mouse model of Alzheimer's disease assessed as swimming path length in virtual platform at 4 mg/kg/day, ig administered for 26 consecutive days by Morris water maze test (10.2 +/- 3.2 cm); type: functional; procedure, shortened: as §1
[10] = Acute Toxicity in C57BL/6 mouse assessed as mouse mortality up to 2000 mg/kg, ig measured over 14 days; type: organism-based; details: in vivo, po, 336 h
Procedure, shortened: (§4)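 Mice given a single intragastric dose of test compound at various dosages, then observed for 14 days for death and abnormal behaviour. On day 14, animals were sacrificed and heart, liver, lungs and kidneys examined.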

[11] = system: Mus musculus; test: as §2, with “30” for “4”; type: ADME, organism-based; set-up: scale not given: the % may be the effect or the level left; details: in vivo, po; procedure, shortened: as §3
[12] = Metal chelating activity of the compound assessed as formation of ferrous-compound complex at 50 uM after 30 mins by UV-vis spectrophotometric analysis
Procedure, shortened: (§5)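 UV-vis absorption spectra of compound (50 µM) were recorded in HEPES buffer alone and with 50 µM CuSO4, ZnCl2, FeSO4 or FeCl3, and spectral changes were assessed.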

[13] = Acute Toxicity in C57BL/6 mouse up to 2000 mg/kg, ig measured every 14 days; type: organism-based; details: in vivo, po, 336 h; procedure, shortened: as §4
[14] = in vitro; details: Sprague-Dawley, rat, liver microsomes
[15] = Acute Toxicity in C57BL/6 mouse lung assessed as abnormal changes up to 2000 mg/kg, ig after 14 days by microscopic analysis; type: organism-based; details: in vivo, po, 336 h; procedure, shortened: as §4
[16] = system: Mus musculus; test: Cognition enhancement activity in amyloid beta (25 to 35 residues) induced C57BL/6J mouse model of Alzheimer's disease assessed as swimming path length in virtual platform at 30 mg/kg/day, ig administered for 26 consecutive days by Morris water maze test (10.2 +/- 3.2 cm); type: functional; procedure, shortened: as §1
[17] = system: Mus musculus; test: Cognition enhancement activity in amyloid beta (25 to 35 residues) induced C57BL/6J mouse model of Alzheimer's disease assessed as increase in number of virtual platform crossing at 30 mg/kg/day, ig administered for 26 consecutive days by Morris water maze test; type: functional, organism-based; procedure, shortened: as §1
[18] = Metal chelating activity of the compound assessed as formation of zinc-compound complex at 50 uM after 30 mins by UV-vis spectrophotometric analysis; procedure, shortened: as §5
[19] = Nephrotoxicity in C57BL/6 mouse assessed as tissue damage up to 2000 mg/kg, ig after 14 days by microscopic analysis; type: toxicity, organism-based; details: in vivo, po, 336 h; procedure, shortened: as §4
[20] = system: SH-SY5Y; test: Cytotoxicity against human SH-SY5Y cells assessed as effect on cell viability at 10 uM after 24 hrs by MTT assay; type: cell-based
Procedure, shortened: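 SH-SY5Y viability was measured by MTT after exposure to compounds at 10 µM. Results are percent of vehicle control from three independent experiments.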

[21] = Hepatotoxicity in C57BL/6 mouse assessed as tissue damage up to 2000 mg/kg, ig after 14 days by microscopic analysis; type: toxicity, organism-based; details: in vivo, po, 336 h; procedure, shortened: as §4
[22] = Toxicity in amyloid beta (25 to 35 residues) induced C57BL/6J mouse model of Alzheimer's disease assessed as emesis at 30 mg/kg/day, ig administered for 26 consecutive days; type: organism-based; details: in vivo, po; procedure, shortened: as §1
[23] = Metal chelating activity of the compound assessed as formation of cupric-compound complex at 50 uM after 30 mins by UV-vis spectrophotometric analysis; procedure, shortened: as §5
[24] = Metal chelating activity of the compound assessed as formation of ferric-compound complex at 50 uM after 30 mins by UV-vis spectrophotometric analysis; procedure, shortened: as §5
[25] = system: Mus musculus; test: Cognition enhancement activity in amyloid beta (25 to 35 residues) induced C57BL/6J mouse model of Alzheimer's disease assessed as decrease in escape latancy at 30 mg/kg/day, ig administered for 26 consecutive days by Morris water maze test; type: functional, organism-based; procedure, shortened: as §1
[26] = Cardiotoxicity in C57BL/6 mouse assessed as tissue damage up to 2000 mg/kg, ig after 14 days by microscopic analysis; type: toxicity, organism-based; details: in vivo, po, 336 h; procedure, shortened: as §4
[27] = biological target: 3',5'-cyclic-AMP phosphodiesterase 4D (Homo sapiens, UniProt Q08499); test: Inhibition of human PDE4D2 (86 to 413 residues) catalytic domain using [3H]-cAMP as substrate after 15 mins by liquid scintillation counting method
[28] = Nephrotoxicity in C57BL/6 mouse assessed as abnormal changes up to 2000 mg/kg, ig after 14 days by microscopic analysis; type: toxicity, organism-based; details: in vivo, po, 336 h; procedure, shortened: as §4
[29] = system: SH-SY5Y; test: Antioxidant activity in human SH-SY5Y cells assessed as inhibition of t-BuOOH-induced intracellular oxidative stress by measuring ROS level preincubated for 24 hrs followed by t-BuOOH addition and measured after 30 mins by DCFH-DA dye-based fluorescence assay; type: functional, cell-based
[30] = Drug metabolism in Sprague-Dawley rat liver microsomes assessed as metabolic rate up to 180 mins in presence of NADPH by UV-based LC-MS/MS analysis; type: ADME, Microsome; details: 3 h
[31] = Hepatotoxicity in C57BL/6 mouse assessed as abnormal changes up to 2000 mg/kg, ig after 14 days by microscopic analysis; type: toxicity, organism-based; details: in vivo, po, 336 h; procedure, shortened: as §4
[32] = system: Mus musculus; test: as §2, with “DG” for “CA3”, “30” for “4”, “55.8” for “80.2”, “7.2%)” for “8.6%)”; type: ADME, organism-based; set-up: scale not given: the % may be the effect or the level left; details: in vivo, po; procedure, shortened: as §3
[33] = Toxicity in amyloid beta (25 to 35 residues) induced C57BL/6J mouse model of Alzheimer's disease assessed as diarrhea at 30 mg/kg/day, ig administered for 26 consecutive days; type: organism-based; details: in vivo, po; procedure, shortened: as §1
[34] = Metal chelating activity assessed as inhibition of Cu(II)/ascorbate-induced ROS production by measuring […] level at 10 uM by fluorescence assay
Procedure, shortened: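 A Cu-ascorbate redox system in PBS (pH 7.4) at 37 °C, with Cu(II) 5 µM, ascorbate 150 µM and coumarin-3-carboxylic acid 50 µM as the hydroxyl radical trap. Compound was pre-incubated 10 min before ascorbate was added. Fluorescence of 7-hydroxy-CCA (ex 395, em 450 nm) was read every 30 s for 15 min.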

[35] = system: Mus musculus; test: Cognition enhancement activity in amyloid beta (25 to 35 residues) induced C57BL/6J mouse model of Alzheimer's disease assessed as swimming time in effective region at 30 mg/kg/day, ig administered for 26 consecutive days by Morris water maze test (4.3 +/- 1.3 sec); type: functional; procedure, shortened: as §1
[36] = Acute Toxicity in C57BL/6 mouse assessed as abnormal behavior up to 2000 mg/kg, ig measured over 14 days; type: organism-based; details: in vivo, po, 336 h; procedure, shortened: as §4
[37] = Cardiotoxicity in C57BL/6 mouse assessed as abnormal changes up to 2000 mg/kg, ig after 14 days by microscopic analysis; type: toxicity, organism-based; details: in vivo, po, 336 h; procedure, shortened: as §4
[38] = Toxicity in amyloid beta (25 to 35 residues) induced C57BL/6J mouse model of Alzheimer's disease assessed as loss of body weight at 30 mg/kg/day, ig administered for 26 consecutive days; type: organism-based; details: in vivo, po; procedure, shortened: as §1
[39] = Metal chelating activity assessed as inhibition of Cu(II)-induced amyloid beta (1 to 42 residues) aggregation at 25 uM after 24 hrs by TEM assay
Procedure, shortened: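 Samples were prepared as for the ThT assay. 10 µL aliquots were applied to carbon-coated copper grids for 2 min, then stained with 3% phosphotungstic acid for 2 min and imaged by transmission electron microscopy.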

[40] = Acute Toxicity in C57BL/6 mouse lung assessed as tissue damage up to 2000 mg/kg, ig after 14 days by microscopic analysis; type: organism-based; details: in vivo, po, 336 h; procedure, shortened: as §4
[41] = system: Mus musculus; test: Neuroprotection in C57BL/6J mouse model of amyloid beta (25 to 35 residues) induced Alzheimer's disease assessed as reduction in ratio of apoptotic neuron in CA1 hippocampus region at 30 mg/kg/day, ig administered for 26 consecutive days by hematoxylin and eosin staining-based light microscopic analysis (reference value: 40.6 +/- 12.5%); type: ADME, organism-based; set-up: scale not given: the % may be the effect or the level left; details: in vivo, po; procedure, shortened: as §3

Sequence of 3',5'-cyclic-AMP phosphodiesterase 4D (Q08499 whole entry, the tested form may be a part): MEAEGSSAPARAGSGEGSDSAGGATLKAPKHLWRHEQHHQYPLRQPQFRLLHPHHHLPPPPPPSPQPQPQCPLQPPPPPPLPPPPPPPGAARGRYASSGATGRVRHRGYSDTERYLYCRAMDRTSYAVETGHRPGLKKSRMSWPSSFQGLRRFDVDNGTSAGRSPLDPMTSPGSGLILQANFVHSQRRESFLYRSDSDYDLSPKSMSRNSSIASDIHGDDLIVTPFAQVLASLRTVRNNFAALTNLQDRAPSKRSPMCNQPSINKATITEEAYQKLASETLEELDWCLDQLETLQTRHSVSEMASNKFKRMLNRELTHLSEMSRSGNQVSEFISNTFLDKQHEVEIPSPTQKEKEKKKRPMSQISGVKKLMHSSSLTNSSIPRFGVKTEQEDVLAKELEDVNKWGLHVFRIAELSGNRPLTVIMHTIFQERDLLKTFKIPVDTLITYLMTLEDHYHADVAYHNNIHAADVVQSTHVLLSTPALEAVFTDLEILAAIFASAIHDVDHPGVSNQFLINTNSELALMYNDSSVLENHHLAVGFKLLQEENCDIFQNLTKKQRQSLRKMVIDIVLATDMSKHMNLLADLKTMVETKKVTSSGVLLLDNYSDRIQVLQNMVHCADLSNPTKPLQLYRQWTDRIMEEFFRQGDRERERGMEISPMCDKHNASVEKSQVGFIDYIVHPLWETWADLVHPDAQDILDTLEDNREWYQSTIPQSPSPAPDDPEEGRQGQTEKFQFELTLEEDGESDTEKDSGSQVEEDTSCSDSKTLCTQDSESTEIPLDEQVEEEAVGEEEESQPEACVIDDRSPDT

`COc1ccc(C2CNC(=O)C2)cc1OC1CCCC1` (centres undefined) [ROLIPRAM] gave a Time [1] of 5.7 s, a Papp at 10 h, 100 ug/ml [2] of 18.9 ×10⁻⁶ cm/s and an Activity [3] of 0.07 equiv. The Activity [4] was “Active”, the Activity [5] was 41.1% and the Activity [6] was 33.5%. For the same molecule, the Activity [7] was 25.7%, the Activity [8] was 15.1 cm/s and the Activity [9] was 16.5 cm.

With `Cl.O=C(Nc1ccc(O)c2ncccc12)c1ccc(OC(F)F)c(OCC2CC2)c1` the Activity [10] was “Non-Toxic”, the Activity [11] was 7.9% and the Activity [12] was “Active”. The Papp at 10 h, 100 ug/ml [2] was 12.9 ×10⁻⁶ cm/s, the Activity [13] was “Non-Toxic” and the Activity [3] was 0.6 equiv. The half-life [14] was 1.5 h, the Activity [15] was “Non-Toxic” and the Activity [16] was 19 cm. The Activity [17] was “Active”, the Activity [18] was “Active” and the Activity [19] was “Non-Toxic”. The Activity [20] was “Non-Toxic”, the Activity [21] was “Non-Toxic” and the Activity [22] was “Non-Toxic”. The Activity [23] was “Active”, the Activity [24] was “Active” and the Activity [25] was “Active”. The Activity [26] was “Non-Toxic”, the IC50 [27] was 399 nM and the Activity [28] was “Non-Toxic”. The Activity [8] was 15 cm/s, the Activity [29] was “Dose-dependent effect” and the K [30] was 0.00767 min⁻¹. For the same molecule, the Activity [31] was “Non-Toxic”, the Activity [32] was 18.7% and the Activity [33] was “Non-Toxic”. For the same molecule, the Activity [34] was “Active”, the Time [35] was 6.8 s and the Activity [36] was “Non-Toxic”. For the same molecule, the Activity [37] was “Non-Toxic”, the Activity [38] was “Non-Toxic” and the Activity [39] was “Active”. For the same molecule, the Activity [40] was “Non-Toxic” and the Activity [41] was 12.5%.
